High-throughput results deposited in PubChem BioAssay by several laboratories.
An excerpt weighted towards active compounds, which were near 2.2% of everything screened.
HIV Env fusion – inhibitors of HIV Env-mediated cell fusion | hit rate 1.1% among 360,000 | HeLa-JRFL Env/CEM21 cell fusion, luciferase | inhibition, % at 12.3 µM;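 active = mean replicate inhibition score of at least 50 and every replicate individually at or above 50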;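 note: 0% = plate neutral controls and 100% = maraviroc near 300 nM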
NR2E3 ag-1 – agonists of human NR2E3 nuclear receptor. hit rate 0.35% among 360,000. CHO-S Gal4-NCOR/VP16-NR2E3 two-hybrid, luciferase. Q9Y5X4. inhibition of corepressor binding, % at 3.98 µM;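 active = inhibition above the mean of all tested compounds plus 3 SD, cut at about 70% in these data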;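 note: 0% = DMSO with NR2E3 transfected cells and 100% = cells lacking NR2E3 construct; higher means lower luciferase signal from less NR2E3 corepressor binding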
Target sequence (Q9Y5X4 whole entry, looked up, the tested form may be a part): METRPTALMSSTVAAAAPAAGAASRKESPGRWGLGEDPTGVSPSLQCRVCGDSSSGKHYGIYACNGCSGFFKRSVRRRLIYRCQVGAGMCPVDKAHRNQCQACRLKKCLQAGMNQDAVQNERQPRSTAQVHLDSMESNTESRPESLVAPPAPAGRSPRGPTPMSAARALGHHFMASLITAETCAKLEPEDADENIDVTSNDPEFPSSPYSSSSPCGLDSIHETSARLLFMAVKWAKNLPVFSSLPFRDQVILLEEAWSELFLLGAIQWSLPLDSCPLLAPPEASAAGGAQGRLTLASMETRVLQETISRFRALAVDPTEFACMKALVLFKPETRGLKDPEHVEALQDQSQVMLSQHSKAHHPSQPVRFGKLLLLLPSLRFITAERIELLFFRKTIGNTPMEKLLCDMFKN
GalR3 antagonist – human GalR3 antagonism; inhibition, % at 3 µM; O60755; hit rate 0.44% among 360,000; HEK293 GalR3-CNG cAMP membrane potential fluorescence; galR3 body fused to GalR1 C-terminus;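 active = inhibition above the screen-wide average plus 3 SD, cut at about 13% in these data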;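 note: forskolin and galanin both at EC90 stimulate the cells; cAMP rise reported by CNG channel membrane potential dye signal; 0% = forskolin plus galanin with DMSO and 100% = forskolin alone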
Target sequence (O60755 1-299 limits assumed): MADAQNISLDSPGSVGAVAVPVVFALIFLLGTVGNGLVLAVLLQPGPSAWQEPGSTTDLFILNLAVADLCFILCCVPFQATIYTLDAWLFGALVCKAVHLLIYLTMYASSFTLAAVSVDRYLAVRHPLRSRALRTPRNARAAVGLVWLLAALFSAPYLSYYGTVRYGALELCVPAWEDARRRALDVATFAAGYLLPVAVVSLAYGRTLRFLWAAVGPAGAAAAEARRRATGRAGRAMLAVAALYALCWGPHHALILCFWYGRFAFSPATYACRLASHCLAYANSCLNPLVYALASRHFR
NR2E3 ag-2 – agonists of human nuclear receptor NR2E3. Q9Y5X4. inhibition of corepressor binding, % at 4.78 µM. AID 2300. hit rate 0.12% among 320,000. GST-NR2E3/biotin-RetCOR TR-FRET, 1536-well;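 active = percent inhibition above the cutoff of mean plus 3 SD of all tested compounds, set per screening campaign, cut at about 20% in these data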;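 note: 0% = DMSO wells and 100% = biotin wells as full block of FRET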
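Material: NR2E3–RetCOR corepressor complex / Amount: 1.35 nM GST-NR2E3 / Medium: Tris pH 7.5 / Compound: single nominal compound dose of 4.8 µM / Incubation: 5 h at 4 °C / Technique: TR-FRET, Eu(K)-anti-GST donor, streptavidin-D2 acceptor, ex 340, em 617/671 nm / Read-out basis: percent loss of FRET ratio relative to control wells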
GAA850 FXN act – activators of GAA850 frataxin (FXN) promoter; AID 540364; activation, % at 6 µM; hit rate 0.56% among 360,000; HEK293 lucGAA850 FXN promoter luciferase reporter, 24 h; percent of 10 µM SAHA response;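 active = activation above the average of all compounds screened plus 3 SD, cutoff fixed separately per campaign, cut at about 7.5% in these data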;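 note: 0% = DMSO wells and 100% = 10 µM SAHA wells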
V-ATPase pH – regulators of yeast V-ATPase proton transport; response, % at 10 µM; S. cerevisiae, pHLuorin cytosolic pH fluorescence; hit rate 0.37% among 350,000; in the data active = response mostly above about 7.3%, no sharp cut-off; inactive = mostly below about 5.4%; note: actives read high
NR2E3 ag confirm – NR2E3 agonism confirmed in two-hybrid assay | AID 624378 | inhibition, % at 3.98 µM | CHO-S mammalian two-hybrid NR2E3-NCOR, luciferase luminescence | hit rate 51% among 2,300 | shares compounds with NR2E3 ag-1;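 active = average inhibition above a cutoff equal to the mean inhibition of all tested compounds plus one SD, cut at about 70% in these data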;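 note: 0% = DMSO in NR2E3 cells and 100% = DMSO in cells lacking NR2E3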
GAL4-VP16 luc – counter-screen for NR2E3 agonists: GAL4-VP16 reporter inhibitors; AID 624379; CHO-S GAL4-VP16 luciferase reporter, luminescence; hit rate 29% among 2,300; inhibition, % at 3.98 µM; shares compounds with NR2E3 ag-1;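 active = mean inhibition above a cutoff equal to the average over all tested compounds plus one standard deviation, cut at about 70% in these data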;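 note: luciferase from a UAS reporter driven by GAL4-VP16 transactivation; 0% = DMSO with VP16-transfected cells and 100% = DMSO with cells lacking VP16; higher means less reporter light so more repression of VP16 activity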
GalR3 antag conf – confirmation of human galanin receptor 3 antagonists; AID 652245; hit rate 59% among 1,600; HEK293 GalR3 CNG cAMP biosensor, membrane potential fluorescence; galR3 fused to GalR1 carboxy tail; challenged with forskolin and galanin at EC90; inhibition, % at 3 µM; shares compounds with GalR3 antagonist;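 active = inhibition above the primary screen's cutoff, the mean inhibition of all screened compounds plus 3 SD, cut at about 13% in these data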;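 note: 0% = forskolin plus galanin and 100% = forskolin alone with DMSO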
CNG parental – parental cell agonism counter-screen for GalR3 antagonists. hit rate 10% among 1,600. HEK293-CNG parental cells, cAMP membrane potential fluorescence; normalised: DMSO wells 0%, forskolin wells 100%. AID 652268. activation, % at 3 µM. shares compounds with GalR3 antagonist; in the data active = activation above about 1.3%
* = called active by the depositor; / = no result given; [ ] = remark or other dose.

SMILES	HIV Env fusion	NR2E3 ag-1	GalR3 antagonist	NR2E3 ag-2	GAA850 FXN act	V-ATPase pH	NR2E3 ag confirm	GAL4-VP16 luc	others
c1ccc2c(c1)nc(NCCN1CCOCC1)c1nncn12	0	-16	/	4	0	-1	/	/	GalR3 antag conf=8;CNG parental=0
Cc1nc2ccc(NC(=O)c3cc(S(=O)(=O)N(C)c4ccccc4)ccc3Cl)cc2s1	87*	80*	78*	0	-5	-1	91*	80*	GalR3 antag conf=112*;CNG parental=-1
CNC[C@@H]1Oc2ccc(NC(=O)Nc3ccc4c(c3)OCO4)cc2C(=O)N([C@@H](C)CO)C[C@@H]1C	-3[16.7 µM]	/	/	/	/	/	/	/
Clc1ccc2c(NCc3ccco3)ncnc2c1	/	54	-1	1	1	0	45	43
COc1ccccc1-c1cn(CC[C@H]2CC[C@@H](NC(=O)NC(C)C)[C@@H](CO)O2)nn1	1[16.7 µM]	/	/	/	/	/	/	/
CCc1ccc(CN(C)C(=O)c2cc(COc3cccc4cnccc34)on2)cc1	8	108*	14*	4	-4	-3	98*	89*	GalR3 antag conf=84*;CNG parental=1
CN1C(=O)c2cc(NC(=O)NC3CCCC3)ccc2OC[C@@H]2O[C@H](CC(=O)NC3CCC3)CC[C@H]21	-11[16.7 µM]	/	/	/	/	/	/	/
COc1ccc(S(=O)(=O)N(C)C[C@H]2OCCCC[C@H](C)Oc3ccc(N(C)C)cc3C(=O)N([C@@H](C)CO)C[C@H]2C)cc1	1[16.7 µM]	/	/	/	/	/	/	/
Cc1nnnn1/C(=C\c1ccccc1)C(=O)OCC(=O)Nc1ccc(Cl)cc1F	/	61	-6	-2	-2	4	49	5
COc1cnc(-c2ccccn2)nc1Oc1c(C)cccc1C	-8	57	-5	0	0	-5	28	-6
COCCN1CCN(C(=O)c2ccc3nc(Cc4ccc(OC)c(OC)c4)oc3c2)CC1	-7	70	88*	4	-1	-2	45	56	GalR3 antag conf=48*;CNG parental=0
CC(NC(=O)Nc1nnc(C(F)(F)F)s1)(C(F)(F)F)C(F)(F)F	/	106*	81*	-3	-12	4	100*	94*	GalR3 antag conf=88*;CNG parental=0
c1csc(CNc2ncnc3sccc23)c1	80*	72*	61*	-1	2	-2	84*	66	GalR3 antag conf=88*;CNG parental=0
Cc1c(C(=O)NCc2ccc(C(C)C)cc2)sc(=O)n1Cc1ccc(S(=O)(=O)N(C)C)cc1	43	74*	37*	/	-2	/	87*	80*	GalR3 antag conf=28*;CNG parental=0
O=C(C[C@@H]1C=C[C@@H](NC(=O)Nc2ccc3c(c2)OCO3)[C@@H](CO)O1)NCc1ccc(Cl)cc1	-15[16.7 µM]	/	/	/	/	/	/	/
COc1ccc(S(=O)(=O)N(C)C[C@H]2Oc3ccc(NC(=O)C4CCCCC4)cc3CC(=O)N([C@H](C)CO)C[C@H]2C)cc1	-2[16.7 µM]	/	/	/	/	/	/	/
O=C(N/N=C/c1ccccn1)c1ccc([N+](=O)[O-])cc1	7	-9	0	1	-1	2	/	/
C[C@@H]1CCCCO[C@@H](CN(C)C(=O)Nc2ccc(C(F)(F)F)cc2)[C@H](C)CN([C@@H](C)CO)C(=O)c2cc(NC(=O)c3ccccc3)ccc2O1	-10[16.7 µM]	/	/	/	/	/	/	/
CN(C)C(=O)C[C@@H]1C[C@H]2c3cc(NC(=O)Nc4ccccc4F)ccc3O[C@H]2[C@H](CO)O1	-19[16.7 µM]	/	/	/	/	/	/	/
CC(=O)c1cn(CCOc2cc(C)ccc2C)c2ccccc12	18	90*	84*	9	-3	6	93*	83*	GalR3 antag conf=84*;CNG parental=1
C[C@H](CO)N1C[C@H](C)[C@H](CN(C)Cc2ccncc2)Oc2c(NC(=O)Nc3ccc(F)cc3)cccc2C1=O	0[16.7 µM]	/	/	/	/	/	/	/
Cc1cc(CNC(=O)c2cccc([N+](=O)[O-])c2C)c2ccccc2n1	37	49	33*	3	-4	-4	72*	59	GalR3 antag conf=53*;CNG parental=0
CC1(C(=O)Nc2ccccc2)CCN1C(=O)Cc1ccc(-c2ccccc2)cc1 (stereo not given)	44	53	-10	/	-1	/	46	33
O=C(O)c1cccc(Cn2c(Cl)c(/C=N/Nc3ccccc3)sc2=O)c1	/	70	/	-5	3	3	68	15
C[C@@H]1CN([C@H](C)CO)C(=O)c2cc(NS(=O)(=O)c3ccccc3)ccc2O[C@@H]1CN(C)S(=O)(=O)c1ccc(Cl)cc1	-33[16.7 µM]	/	/	/	/	/	/	/
SMILES	HIV Env fusion	NR2E3 ag-1	GalR3 antagonist	NR2E3 ag-2	GAA850 FXN act	V-ATPase pH	NR2E3 ag confirm	GAL4-VP16 luc	others
COc1ccc(NS(=O)(=O)c2ccc(N3CCOCC3)c(N)c2)cc1	/	85*	84*	4	-2	0	90*	78*	GalR3 antag conf=83*;CNG parental=0
Cc1ccc(NC(=O)CSc2ccc(-c3ccccn3)nn2)c(C)c1	-1	-9	0	1	0	3	/	/
Cc1ccc(OCC(=O)c2cc(C)n(Cc3cccs3)c2C)c([N+](=O)[O-])n1	14	84*	4	1	-11	10	93*	88*
C[C@@H]1CN([C@H](C)CO)C(=O)c2cccc(NS(=O)(=O)c3cn(C)cn3)c2O[C@H]1CN(C)S(=O)(=O)c1ccccc1	-15[16.7 µM]	/	/	/	/	/	/	/
CCOc1ccc2nc(SCC(=O)N3CCCCCC3)c(C#N)cc2c1	/	-2	-3	-1	0	1	/	/
O=c1oc(CCO)cc2ccc(C#Cc3ccsc3)cc12	-253	-102	-1	-1	3	3	/	/
CN(C)N1C(N)=C(C#N)C(c2ccsc2)C2=C1CCCC2=O (stereo not given)	23	2	-12	0	0	2	/	/
Cc1ccc(C(=O)Nc2ccc(S(=O)(=O)NCc3ccco3)cc2)cc1	-28	-13	2	1	6	1	/	/
C[C@H]1CCCCO[C@H](CN(C)S(=O)(=O)c2cccs2)[C@@H](C)CN([C@@H](C)CO)C(=O)c2cc(NS(C)(=O)=O)ccc2O1	5[16.7 µM]	/	/	/	/	/	/	/
O=S(=O)(N[C@@H]1CCCN(Cc2ccc(OCCO)cc2)C1)c1cc(Cl)ccc1Cl	-8[16.7 µM]	/	/	/	/	/	/	/
Fc1ccc(NC(=S)N2CCCN(c3ccc(C(F)(F)F)cn3)CC2)c(F)c1	61*	69	110*	3	-3	4	91*	77*	GalR3 antag conf=107*;CNG parental=-1
